pIC50: −log10 of the molar value.
Experiments:
[1] = biological target: T1, Adrenergic receptor alpha-1 (Rattus norvegicus, UniProt P15823+P23944+P43140); test: In vitro inhibition of [3H]prazosin binding to rat alpha-1 adrenergic receptors.; assay type: protein assay
T1 sequence (P15823 whole entry): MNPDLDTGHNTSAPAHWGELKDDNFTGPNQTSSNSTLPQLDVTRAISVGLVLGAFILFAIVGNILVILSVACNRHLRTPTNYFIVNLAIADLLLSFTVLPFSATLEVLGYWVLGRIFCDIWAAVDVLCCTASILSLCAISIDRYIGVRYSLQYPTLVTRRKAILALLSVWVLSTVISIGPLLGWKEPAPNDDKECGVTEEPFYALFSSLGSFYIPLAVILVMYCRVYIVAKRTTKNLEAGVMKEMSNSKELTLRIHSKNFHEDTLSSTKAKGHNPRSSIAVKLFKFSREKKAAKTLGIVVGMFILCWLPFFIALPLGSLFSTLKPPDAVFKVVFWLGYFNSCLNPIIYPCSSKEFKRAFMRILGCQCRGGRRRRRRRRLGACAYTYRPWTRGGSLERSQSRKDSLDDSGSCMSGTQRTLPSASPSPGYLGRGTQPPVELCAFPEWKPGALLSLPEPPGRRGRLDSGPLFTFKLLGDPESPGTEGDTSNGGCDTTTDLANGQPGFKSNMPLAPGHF
T1 sequence (P23944 whole entry): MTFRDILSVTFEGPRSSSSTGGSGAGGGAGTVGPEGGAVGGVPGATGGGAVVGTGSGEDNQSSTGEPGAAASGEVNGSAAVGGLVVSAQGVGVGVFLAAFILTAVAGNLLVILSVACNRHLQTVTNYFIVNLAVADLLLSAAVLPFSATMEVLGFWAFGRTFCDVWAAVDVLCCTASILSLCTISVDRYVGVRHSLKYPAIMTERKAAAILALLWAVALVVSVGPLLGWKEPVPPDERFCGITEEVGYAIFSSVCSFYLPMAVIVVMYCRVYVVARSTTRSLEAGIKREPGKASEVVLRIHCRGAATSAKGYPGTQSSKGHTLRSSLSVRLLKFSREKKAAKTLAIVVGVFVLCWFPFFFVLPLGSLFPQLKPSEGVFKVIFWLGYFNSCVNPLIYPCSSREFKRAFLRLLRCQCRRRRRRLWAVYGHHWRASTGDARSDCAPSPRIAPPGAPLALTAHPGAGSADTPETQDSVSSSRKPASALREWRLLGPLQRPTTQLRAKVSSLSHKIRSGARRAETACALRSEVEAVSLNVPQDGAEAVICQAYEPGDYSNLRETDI
T1 sequence (P43140 whole entry): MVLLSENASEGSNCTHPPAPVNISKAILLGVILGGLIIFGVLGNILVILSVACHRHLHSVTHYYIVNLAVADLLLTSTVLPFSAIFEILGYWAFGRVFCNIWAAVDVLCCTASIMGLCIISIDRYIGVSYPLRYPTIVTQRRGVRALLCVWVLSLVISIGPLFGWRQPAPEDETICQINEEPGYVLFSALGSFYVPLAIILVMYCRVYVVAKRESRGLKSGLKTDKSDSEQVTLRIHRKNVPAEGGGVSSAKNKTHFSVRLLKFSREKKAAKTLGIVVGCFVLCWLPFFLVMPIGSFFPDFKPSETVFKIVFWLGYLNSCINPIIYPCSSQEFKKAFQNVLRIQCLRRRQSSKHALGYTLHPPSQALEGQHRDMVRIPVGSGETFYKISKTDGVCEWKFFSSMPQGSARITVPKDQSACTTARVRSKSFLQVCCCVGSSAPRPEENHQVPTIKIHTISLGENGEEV
Procedure, shortened: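 [3H]Prazosin displacement in rat brain cortex membranes, standard binding procedure, with eight to nine concentrations of each hydrochloride salt. Specific binding was above 80% of total. LIGAND program used to obtain IC50 from inhibition of specific binding.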

[2] = biological target: T2, 5-hydroxytryptamine receptor 1A (Rattus norvegicus, UniProt P19327); test: In vitro inhibition of [3H]8-OH-DPAT binding to rat 5-HT 1a receptors.
T2 sequence (P19327 whole entry): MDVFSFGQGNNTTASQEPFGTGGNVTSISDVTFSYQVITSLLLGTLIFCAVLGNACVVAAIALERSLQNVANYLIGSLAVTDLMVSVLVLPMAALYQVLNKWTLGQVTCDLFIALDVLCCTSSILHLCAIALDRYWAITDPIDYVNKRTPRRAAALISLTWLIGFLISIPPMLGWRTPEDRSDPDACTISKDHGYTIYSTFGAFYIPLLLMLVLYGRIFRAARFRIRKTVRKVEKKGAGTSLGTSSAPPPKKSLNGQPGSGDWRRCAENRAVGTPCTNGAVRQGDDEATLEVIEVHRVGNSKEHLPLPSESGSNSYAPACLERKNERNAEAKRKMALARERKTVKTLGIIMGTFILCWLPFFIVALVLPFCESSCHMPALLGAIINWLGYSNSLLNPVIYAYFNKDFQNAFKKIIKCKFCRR
Procedure, shortened: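 Rat hippocampal membranes labelled with [3H]-8-OH-DPAT by standard binding methods, in competition with eight to nine test concentrations. Specific binding was over 80% of total. IC50 derived from inhibition of specific radioligand binding by LIGAND analysis.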

[3] = Selectivity for alpha-1 receptor compared to 5-HT1A receptor.
[4] = Selectivity for D2 receptor compared to 5-HT1A receptor.
D(2) dopamine receptor = D(2) dopamine receptor (Rattus norvegicus, UniProt P61169); test: In vitro inhibition of [3H]spiroperidol binding to rat Dopamine D2 receptors.
D(2) dopamine receptor, sequence (P61169 whole entry): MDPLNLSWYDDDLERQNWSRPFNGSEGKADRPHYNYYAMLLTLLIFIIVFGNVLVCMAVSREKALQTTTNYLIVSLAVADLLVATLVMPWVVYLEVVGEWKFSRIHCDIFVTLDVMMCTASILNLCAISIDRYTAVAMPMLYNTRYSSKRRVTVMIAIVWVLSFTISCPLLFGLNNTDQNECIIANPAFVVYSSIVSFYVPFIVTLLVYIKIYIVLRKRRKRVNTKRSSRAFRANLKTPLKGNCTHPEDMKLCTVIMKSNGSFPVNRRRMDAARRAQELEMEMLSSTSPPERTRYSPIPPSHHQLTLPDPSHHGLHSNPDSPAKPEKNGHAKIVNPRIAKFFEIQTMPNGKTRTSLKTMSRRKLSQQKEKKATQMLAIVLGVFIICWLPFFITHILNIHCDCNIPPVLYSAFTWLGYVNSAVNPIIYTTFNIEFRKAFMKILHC

IC50 [1] [µM]	pIC50 [2]	Selectivity [3]	Selectivity [4]	pIC50 (D(2) dopamine receptor)	Compound
0.085	8.35	19	196	6.06	COc1cccc2c1CCC[C@@H]2CCCN1CCN(c2ccccn2)CC1
		29	49		COc1ccccc1N1CCN(CCNC2CCCc3c(OC)cccc32)CC1 (configuration not stated)
0.95	8.62	396	254	6.21	COc1cccc2c1CCC[C@H]2CCCN1CCN(c2ccccc2)CC1
		122	259		COc1cccc2c1CCCC2CCCN1CCN(c2ccccn2)CC1 (configuration not stated)
1.7	8.15	243	271	5.72	COc1ccccc1N1CCN(CCCN[C@@H]2CCCc3c(OC)cccc32)CC1
0.228	8.15	33	93	6.19	COc1ccccc1N1CCN(CCN[C@H]2CCCc3c(OC)cccc32)CC1
		88	106		COc1ccccc1N1CCN(CCCNC2CCCc3c(OC)cccc32)CC1 (configuration not stated)
0.033	8.89				COc1ccccc1N1CCN(CCC[C@@H]2CCCc3c(OC)cccc32)CC1
0.58	8.64	252	261	6.22	COc1cccc2c1CCC[C@H]2CCCN1CCN(c2ccccn2)CC1
0.77				6.06	COc1ccccc1N1CCN(CCC(=O)N[C@@H]2CCCc3c(OC)cccc32)CC1
0.0008	8.80				COc1ccccc1N1CCN(CCC[C@H]2CCCc3c(OC)cccc32)CC1
0.649	7.47	19	68	5.64	COc1ccccc1N1CCN(CCCN[C@H]2CCCc3c(OC)cccc32)CC1
	8.60				NCCCC1(CCCN)CCc2cccc(O)c2C1
0.24				5.59	COc1ccccc1N1CCN(CCC(=O)N[C@H]2CCCc3c(OC)cccc32)CC1
0.061	8.37	14	205	6.06	COc1cccc2c1CCC[C@@H]2CCCN1CCN(c2ccccc2)CC1
1	8.00	100	320	5.49	COc1ccccc1N1CCN(CCN[C@@H]2CCCc3c(OC)cccc32)CC1
		86	220		COc1cccc2c1CCCC2CCCN1CCN(c2ccccc2)CC1 (configuration not stated)
